Test results taken from ChEMBL document CHEMBL2311397, “Design and synthesis of cyclopropylamide analogues of combretastatin-A4 as novel microtubule-stabilizing agents” (J Med Chem, 2013).
Calls of active or inactive are those of the source. The calls are words filed in the database; no cut-off is given here.

Assays:
[1] = test system: A549; assay: Effect on spindle microtubule dynamics in human A549 cells at 10 uM after 22 hrs by DAPI/FITC staining-based laser fluorescence confocal microscopic analysis
[2] = test system: A549; assay: Antitumor activity against human A549 cells xenografted in BALB/c nude mouse assessed as tumor growth inhibition at 100 mg/kg, ig measured on day 16; assay type: functional; conditions: A549, po, 384 h, route intragastric, read-out: TGI
Outline: (§1)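 Male BALB/c nude mice, 5 weeks old (18–20 g), implanted subcutaneously in the right armpit with A549 tumor fragments (3 mm3). On day 13, at 100–200 mm3, daily intragastric dosing began: 100 or 500 mg/kg test compound, or 30 mg/kg paclitaxel, in Tween-80 diluted with saline. Vehicle given ip. Tumor volume and body weight followed; n = 6; inhibition rate at day 16.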

[3] = test system: A549; assay: Cell cycle arrest in human A549 cells assessed as accumulation at S phase at 1 uM after 24 hrs by propidium iodide staining-based flow cytometry (reference value: 9.12 %); assay type: functional
[4] = test system: Mus musculus; assay: Toxicity in human A549 cells xenografted BALB/c nude mouse assessed as change in body weight at 100 to 500 mg/kg, ig; assay type: organism-based; parameters: dose 100-500 mg/kg, route intragastric; conditions: in vivo, po
Outline: as §1

[5] = test system: A549; assay: Cell cycle arrest in human A549 cells assessed as accumulation at G1 phase at 1 uM after 24 hrs by propidium iodide staining-based flow cytometry (reference value: 87.56 %); assay type: functional
[6] = test system: A549; assay: Effect on spindle microtubule dynamics in human A549 cells at 10 uM after 22 hrs by DAPI/FITC staining-based laser fluorescence confocal microscopic analysis; assay type: functional, cell-based
Outline: (§2)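 Confocal imaging of A549 cells exposed for 22 h to compound or vehicle (0.2% DMSO final), added at 70% confluency after overnight growth. Fixation followed by 0.5% Triton X-100 permeabilization and 10% goat serum blocking; tubulin stained with FITC anti-α-tubulin (1:100, 2 h, 37 °C), nuclei counterstained with DAPI. Wide-field images taken at 10–15 random slide locations.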

[7] = test system: A549; assay: Cell cycle arrest in human A549 cells assessed as accumulation at G2/M phase after 24 hrs by propidium iodide staining-based flow cytometry; assay type: functional
[8] = test system: A549; assay: Cell cycle arrest in human A549 cells assessed as accumulation at G1 phase at 5 uM after 24 hrs by propidium iodide staining-based flow cytometry (reference value: 87.56 %); assay type: functional
[9] = test system: A549; assay: Cell cycle arrest in human A549 cells assessed as accumulation at G2/M phase at 10 uM after 24 hrs by propidium iodide staining-based flow cytometry (reference value: 2.78 %); assay type: functional
[10] = test system: A549; assay: Cell cycle arrest in human A549 cells assessed as accumulation at G1 phase at 0.1 uM after 24 hrs by propidium iodide staining-based flow cytometry (reference value: 87.56 %); assay type: functional
[11] = test system: A549; assay: Induction of apoptosis in human A549 cells assessed as viable cells at 1 uM after 24 hrs by annexin V-FITC/propidium iodide staining-based flow cytometry (reference value: 94.08%); assay type: functional; conditions: A549, 24 h, read-out: Activity
[12] = test system: A549; assay: Induction of apoptosis in human A549 cells assessed as necrotic cells at 10 uM after 24 hrs by annexin V-FITC/propidium iodide staining-based flow cytometry (reference value: 2.76%); assay type: functional
[13] = test system: HeLa; assay: Cytotoxicity against human HeLa cells after 48 hrs by MTT assay; assay type: functional, cell-based; conditions: Homo sapiens, HeLa, 48 h
Outline: (§3)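 Log-phase cells (40000–50000 cells/mL) grown in DMEM with 10% fetal calf serum (5% CO2, 37 °C) and exposed 48 h to five concentrations, 3–5 replicates. Read-out was MTT with absorbance at 570 nm; IC50 reported as mean ± SD of three independent experiments. Resistant A549 and HeLa sublines were made by stepwise paclitaxel selection; resistance index = IC50(resistant)/IC50(sensitive).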

[14] = test system: A549; assay: Induction of apoptosis in human A549 cells early apoptotic cells at 10 uM after 24 hrs by annexin V-FITC/propidium iodide staining-based flow cytometry (reference value: 0.73 %); assay type: functional
[15] = test system: SW480; assay: Cytotoxicity against human SW480 cells after 48 hrs by MTT assay; assay type: functional, cell-based; conditions: Homo sapiens, SW480, 48 h
Outline: as §3

[16] = test system: A549; assay: Induction of apoptosis in human A549 cells assessed as necrotic cells at 1 uM after 24 hrs by annexin V-FITC/propidium iodide staining-based flow cytometry (reference value: 2.76%); assay type: functional
[17] = test system: A549; assay: Effect on chromosomal alteration in human A549 cells at 10 uM after 22 hrs by DAPI/FITC staining-based laser fluorescence confocal microscopic analysis
[18] = test system: K562; assay: Cytotoxicity against human K562 cells after 48 hrs by MTT assay; assay type: functional, cell-based; conditions: Homo sapiens, K562, 48 h
Outline: as §3

[19] = test system: A549; assay: Induction of apoptosis in human A549 cells early apoptotic cells at 5 uM after 24 hrs by annexin V-FITC/propidium iodide staining-based flow cytometry (reference value: 0.73 %); assay type: functional
[20] = test system: A549; assay: Cytotoxicity against human A549 cells after 48 hrs by MTT assay; assay type: functional, cell-based; conditions: Homo sapiens, A549, 48 h
Outline: as §3

[21] = test system: A549; assay: Cell cycle arrest in human A549 cells assessed as accumulation at S phase at 0.1 uM after 24 hrs by propidium iodide staining-based flow cytometry (reference value: 9.12 %); assay type: functional
[22] = molecular target: Tubulin (Homo sapiens) (UniProt P68371+Q9H4B7+P0DPH7+P68366+Q13509+Q71U36+P04350+Q3ZCM7+P07437+P68363+Q9BQE3+Q6PEY2+Q13885+Q9BVA1+Q9BUF5); assay: (§4) Activation of tubulin (unknown origin) polymerization; assay type: protein-complex assay
Outline: (§5)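 Purified brain tubulin (kit), final 3.0 mg/mL, in 80.0 mM PIPES sesquisodium pH 6.9, 2.0 mM MgCl2, 0.5 mM EGTA, 1 mM GTP, 10.2% glycerol; components prewarmed to 37 °C, reaction started by adding tubulin. A340 read each minute for 1 h. Single-point % stimulation used 10 μM compound; EC50 from 3.75, 7.5, 15, 30, 60 μM.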

[23] = molecular target: Tubulin; assay: as §4; assay type: protein-complex assay, Homo sapiens
Outline: as §5

[24] = test system: A549; assay: Antitumor activity against human A549 cells xenografted in ig dosed BALB/c nude mouse assessed as tumor growth inhibition measured on day 16; assay type: functional, organism-based
Outline: as §1

[25] = test system: A549; assay: Antitumor activity against human A549 cells xenografted in BALB/c nude mouse assessed as tumor growth inhibition at 500 mg/kg, ig measured on day 16; assay type: functional; conditions: A549, po, 384 h, route intragastric, read-out: TGI
Outline: as §1

[26] = test system: A549; assay: Effect on microtubule dynamics in human A549 cells at 5 to 10 uM after 22 hrs by DAPI/FITC staining-based laser fluorescence confocal microscopic analysis; assay type: functional, cell-based
Outline: as §2

[27] = test system: A549; assay: Induction of apoptosis in human A549 cells assessed as late apoptotic cells at 10 uM after 24 hrs by annexin V-FITC/propidium iodide staining-based flow cytometry (reference value: 1.02%); assay type: functional
[28] = test system: HeLa; assay: Resistance index, ratio of IC50 for paclitaxel-resistant human HeLa cells to IC50 for paclitaxel-sensitive human HeLa cells; assay type: functional
Outline: as §3

[29] = test system: A549; assay: Induction of apoptosis in human A549 cells assessed as viable cells at 10 uM after 24 hrs by annexin V-FITC/propidium iodide staining-based flow cytometry (reference value: 94.08%); assay type: functional; conditions: A549, 24 h, read-out: Activity

Activity [22]: Dose-dependent effect
EC50 [23]: 19.7 µM
Structure (SMILES): COc1cc([C@@H]2C[C@]2(CO)C(=O)Nc2ccccc2Cl)cc(OC)c1OC
Activity [1]: Active
inhibition in vivo at 100 mg/kg [2]: 44.6%
Activity [3]: 9.96%
Activity [4]: Non-toxic
Activity [5]: 38.41%
Activity [6]: Active
Activity [7]: Dose-dependent effect
Activity [8]: 28.62%
Activity [9]: 79.92%
Activity [10]: 78.7%
viability at 1 µM [11]: 80.2%
Activity [12]: 0.83%
IC50 [13]: 8.1 µM
Activity [14]: 55.23%
IC50 [15]: 13.2 µM
Activity [16]: 1.46%
Activity [17]: Active
IC50 [18]: 16.9 µM
Activity [19]: 37.4%
IC50 [20]: 4.4 µM
Activity [21]: 9.54%
TGI [24]: Dose-dependent effect
inhibition in vivo at 500 mg/kg [25]: 55.9%
Activity [26]: Active
Activity [27]: 2.99%
Ratio IC50 [28]: 1.3
viability at 10 µM [29]: 40.9%
